Reference: PMC12103582 (Nature Communications, 2025)

What was measured:
[1] = cited from earlier work
[2] = tested on: postoperative pain in patients who underwent elective abdominal surgery; assay: HSK21542-303 phase 3 trial: efficacy; type: in vivo, human; conditions: for SPID0–12h, LS mean (SE): 1.0 μg/kg (tramadol 50 mg/dose) i.v. at 0, 8, 16 h; for Time to rescue analgesic initiation, P25 (95% CI): 25th percentile; for Cumulative rescue analgesic dose 0–12h / Cumulative rescue analgesic dose 0–24 h: flurbiprofen axetil i.v.; for Cumulative rescue analgesic dose 0–12h / Cumulative rescue analgesic dose 0–24 h / Duration of analgesic effect / Patient satisfaction score / Physician satisfaction score: mean (SD); for Rescue analgesic received 0–12h, n (%) / Rescue analgesic received 0–24 h, n (%): rescue flurbiprofen axetil 50 mg i.v.; for NRS ≤3 12 h, n (%) / NRS ≤3 24 h, n (%): resting pain; for Patient satisfaction score / Physician satisfaction score: scale 0–10 at 24 h
[3] = tested on: patients who underwent elective abdominal surgery; assay: HSK21542-303: safety; type: in vivo, human
Outline: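 First dose given by i.v. pump within 10 min of randomization and a resting NRS ≥4 (within 4 h postsurgery); three doses 8 h ±15 min apart. Rescue flurbiprofen axetil 50 mg i.v. Antiemetic on demand only, tropisetron 2.5 mg preferred. TEAEs graded by CTCAE v5.0, with labs, ECG and vital signs over an 8-day follow-up.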

[4] = HSK21542-303, FAS, flurbiprofen axetil 50 mg i.v.
[5] = HSK21542-303, follow-up period, arms taken as HSK21542 vs tramadol vs placebo

COc1cccc(C2(O)CCCCC2CN(C)C)c1 (stereo not drawn) [Tramadol, tramadol]
excretion [1]: mainly excreted via the kidneys | patients with NRS ≤3 within 12 h ([2]; HSK21542-303, FAS): 51.2% | patients with NRS ≤3 within 24 h ([2]; HSK21542-303, FAS): 48.1% | SPID0–12h, LS mean (SE) ([2]; HSK21542-303, FAS): −28.7 (1.11) | Time to rescue analgesic initiation, P25 (95% CI) ([2]; HSK21542-303, FAS): 1.17 (0.53, 4.57) h | patients who received rescue analgesics within 0–12 h after first dose [2, 4]: 34.1% | patients who received rescue analgesics within 0–24 h after first dose [2, 4]: 35.7% | Cumulative rescue analgesic dose 0–12h ([2]; HSK21542-303, FAS): 26.7 (44.21) mg | Cumulative rescue analgesic dose 0–24 h ([2]; HSK21542-303, FAS): 29.3 (46.78) mg | Duration of analgesic effect ([2]; HSK21542-303, FAS): 21.3 (5.46) h | Rescue analgesic received 0–12h, n (%) ([2]; HSK21542-303, FAS): 44 (34.1) n (%) | Rescue analgesic received 0–24 h, n (%) ([2]; HSK21542-303, FAS): 46 (35.7) n (%) | NRS ≤3 12 h, n (%) ([2]; HSK21542-303, FAS): 66 (51.2) n (%) | NRS ≤3 24 h, n (%) ([2]; HSK21542-303, FAS): 62 (48.1) n (%) | Patient satisfaction score ([2]; HSK21542-303, FAS): 8.5 (1.58) | Physician satisfaction score ([2]; HSK21542-303, FAS): 8.4 (1.42) | SPID0–12h, LS mean (SE) ([2]; HSK21542-303, PPS): −29.8 (0.99) | Time to rescue analgesic initiation, P25 (95% CI) ([2]; HSK21542-303, PPS): 1.89 (0.60, 12.73) h | Cumulative rescue analgesic dose 0–12h ([2]; HSK21542-303, PPS): 23.3 (39.39) mg | Cumulative rescue analgesic dose 0–24 h ([2]; HSK21542-303, PPS): 26.0 (42.68) mg | Duration of analgesic effect ([2]; HSK21542-303, PPS): 22.4 (3.09) h | Rescue analgesic received 0–12h, n (%) ([2]; HSK21542-303, PPS): 39 (32.5) n (%) | Rescue analgesic received 0–24 h, n (%) ([2]; HSK21542-303, PPS): 41 (34.2) n (%) | NRS ≤3 12 h, n (%) ([2]; HSK21542-303, PPS): 63 (52.5) n (%) | NRS ≤3 24 h, n (%) ([2]; HSK21542-303, PPS): 59 (49.2) n (%) | Patient satisfaction score ([2]; HSK21542-303, PPS): 8.5 (1.59) | Physician satisfaction score ([2]; HSK21542-303, PPS): 8.4 (1.43) | incidence of nausea ([3]; HSK21542-303): 41.9% | incidence of vomiting ([3]; HSK21542-303): 38.0% | patients administered antiemetics within 24 h post first dose ([3]; HSK21542-303): 54 (41.9%) n (%) | patients with TEAEs that led to study withdrawal ([3]; HSK21542-303): two | Anemia ([3]; HSK21542-303, safety set): 16 (12.4) n (%) | Decreased lymphocyte count ([3]; HSK21542-303, safety set): 0 n (%) | Decreased serum potassium ([3]; HSK21542-303, safety set): 3 (2.3) n (%) | Decreased thyroid-stimulating hormone ([3]; HSK21542-303, safety set): 0 n (%) | Drug-related TEAE ([3]; HSK21542-303, safety set): 74 (57.4) n (%) | Fever ([3]; HSK21542-303, safety set): 10 (7.8) n (%) | Hematuria ([3]; HSK21542-303, safety set): 2 (1.6) n (%) | Hypokalemia ([3]; HSK21542-303, safety set): 10 (7.8) n (%) | Inflammation ([3]; HSK21542-303, safety set): 1 (0.8) n (%) | Nausea ([3]; HSK21542-303, safety set): 54 (41.9) n (%) | SAE ([3]; HSK21542-303, safety set): 1 (0.8) n (%) | Vomiting ([3]; HSK21542-303, safety set): 49 (38.0) n (%) | Any AE ([3]; HSK21542-303, safety set, 1.0 μg/kg (tramadol 50 mg/dose) i.v. at 0, 8, 16 h): 108 (83.7) n (%) | SAE ([3]; HSK21542-303, safety set, listed as tramadol): One | abnormal diastolic blood pressure [3, 5]: 0 cases | abnormal heart rate [3, 5]: 1 case | abnormal systolic blood pressure [3, 5]: 0 case
